Screening results (PubChem BioAssay)
A selection: hits, their analogues and other compounds. The true share with any hit is near 3.9%.
Rad51 HR inh – Rad51 (human) homologous recombination inhibition. AID 1385. inhibition, % at 10 µM. hRad51 DNA strand exchange, fluorescence dequenching. 0.085% of 200,000 active. Q06609;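 active = inhibition above 40% at the single screening dose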;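 also: 0% = DMSO control wells and 100% = blanks with heterologous ssDNA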
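Material: human Rad51–ssDNA filaments; Probe or stimulus: labelled 47-mer dsDNA for strand exchange; Doses: single 10 µM dose; Incubation: 37 °C 15-min filament assembly, 30-min compound preincubation, 15-min exchange; Technique: FRET fluorescence dequenching, excitation 485 nm, emission 520 nm; Measure: Fluorescence-based percent inhibition, control- and blank-normalised; Benchmarks: plate control and blank wells.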
FLuc inh counter – inhibits firefly luciferase, flagging false hits in luciferase inhibition screens | ATPLite firefly luciferase biochemical luminescence, 10 min | inhibition, % at 10 µM | 1.5% of 200,000 active;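 active = inhibition above about 50% when tested at 10 µM, limit read from the data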
Target sequence (P08659 whole entry, looked up): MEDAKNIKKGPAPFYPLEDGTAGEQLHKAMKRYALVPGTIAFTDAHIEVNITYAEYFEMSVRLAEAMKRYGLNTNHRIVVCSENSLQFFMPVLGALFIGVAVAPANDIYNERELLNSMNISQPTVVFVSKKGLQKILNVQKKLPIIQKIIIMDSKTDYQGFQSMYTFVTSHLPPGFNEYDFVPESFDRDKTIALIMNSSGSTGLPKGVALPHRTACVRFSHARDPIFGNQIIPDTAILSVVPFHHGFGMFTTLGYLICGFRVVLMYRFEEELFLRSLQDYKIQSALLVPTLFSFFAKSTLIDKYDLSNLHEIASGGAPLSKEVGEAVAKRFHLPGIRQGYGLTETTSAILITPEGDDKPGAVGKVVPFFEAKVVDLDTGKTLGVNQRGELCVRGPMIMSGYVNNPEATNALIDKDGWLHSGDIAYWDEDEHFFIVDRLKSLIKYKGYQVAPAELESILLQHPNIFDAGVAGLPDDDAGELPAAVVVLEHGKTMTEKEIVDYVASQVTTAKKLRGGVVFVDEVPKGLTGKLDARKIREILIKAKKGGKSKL
NF-kB expr up – NF-kB expression increase, human neuronal cells. AID 1239. NF-kB reporter expression; stronger effect = higher value. fold change at 12.5 µM. 1.6% of 190,000 active; in the data active = fold change above about 3.3
STAT1 act – activators of IFN-gamma induced STAT1 signaling; AID 932; activation (% of control), % at 5.5 µM; NIH 3T3 STAT1-luciferase reporter, luminescence; 100% = IFN-gamma alone, no compound; 2.6% of 200,000 active;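 active = activation above the screen-wide mean activation plus 3 SD, cut at about 130% in these data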;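 also: raw ratio to IFN-gamma control signal so 100% means no change and 0% no light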
APP 5'UTR act – APP 5'UTR luciferase reporter activation. 1% of 190,000 active. SH-SY5Y APP 5'UTR luciferase reporter, luminescence; zero percent = DMSO vehicle wells. activation, % at 2 µM;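 active = activation above a set limit, based on mean plus 3 SD of controls, cut at about 140% in these data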
FLuc act counter – affects firefly luciferase, flagging false hits in luciferase stimulation screens. P08659. ATPlite luciferase biochemical, luminescence, 10 min; 0 = ATP-free wells, 1 = DMSO control. activation factor at 10 µM. 200,000 tested, under 10 active. AID 1027;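 active = luciferase activation factor, scaled between plate controls, of at least 2 with compound at 10 µM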
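Assay system: Luciferase/luciferin detection reagent, cell-free biochemical luciferase assay / Also added: ATP substrate / Schedule: 10 min at ambient temperature / Measured by: luminescence measurement of luciferase light output / Benchmarks: low control with PBS replacing ATP, high control enzyme plus ATP without compound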
* = called active by the depositor.

Results for CCCNC(=O)CSc1nc2[nH]ncc2c(=O)[nH]1 ?
Rad51 HR inh: 5; FLuc inh counter: -1; NF-kB expr up: 1.1; STAT1 act: 94; APP 5'UTR act: 6; FLuc act counter: 1

Results for CC(=O)Nn1c(-c2ccccc2)cc2ccccc21 ?
Rad51 HR inh: 85*; FLuc inh counter: -5; NF-kB expr up: 1; STAT1 act: 104; APP 5'UTR act: 2; FLuc act counter: 1.1

Results for Oc1c(C=NCc2ccccc2)sc2ccccc12 ?
Rad51 HR inh: -9; FLuc inh counter: 19; NF-kB expr up: 3.5*; STAT1 act: 143*; APP 5'UTR act: 11; FLuc act counter: 0.8

How did COc1ccc(C(=O)/C=C/Nc2ccc(C)cn2)cc1OC do in these assays?
Rad51 HR inh: 2; FLuc inh counter: 32; NF-kB expr up: 5.2*; STAT1 act: 143*; APP 5'UTR act: 145*; FLuc act counter: 0.7

What do the screens show for `COC(=O)c1ccc(COc2ccc(/C=N/N3CCN(C)CC3)cc2)cc1`?
Rad51 HR inh: 2; FLuc inh counter: -3; NF-kB expr up: 1.7; STAT1 act: 136*; APP 5'UTR act: 55; FLuc act counter: 1

Results for Nc1cccc(-c2nc3ccccc3[nH]2)c1 ?
Rad51 HR inh: -2; FLuc inh counter: 39; NF-kB expr up: 2.3; STAT1 act: 122; APP 5'UTR act: 69; FLuc act counter: 0.6

Results for O=C(O)c1ccc(N2C(=O)Nc3ccccc3N2O)cc1 ?
FLuc inh counter: 1; NF-kB expr up: 1; STAT1 act: 99; APP 5'UTR act: 5; FLuc act counter: 1

How did CC(=O)c1ccc(S(=O)(=O)N(Cc2cc3cc4c(cc3[nH]c2=O)OCCO4)CC2CCCO2)cc1 (centres undefined) do in these assays?
Rad51 HR inh: 6; FLuc inh counter: -1; NF-kB expr up: 1.6; STAT1 act: 129*; APP 5'UTR act: 26; FLuc act counter: 1

How did O=C(Nc1cccc(NC(=O)c2ccc3c(c2)OCO3)c1)c1ccccc1 do in these assays?
Rad51 HR inh: -8; FLuc inh counter: 15; NF-kB expr up: 1.3; STAT1 act: 102; APP 5'UTR act: -1; FLuc act counter: 0.8

Results for COc1cccc(C(=O)Cn2c(NCCO)nc3ccccc32)c1 ?
Rad51 HR inh: 4; FLuc inh counter: 1; NF-kB expr up: 1.8; STAT1 act: 95; APP 5'UTR act: -2; FLuc act counter: 1

How did CNC(=O)c1cc2c(s1)CCCCCC2 do in these assays?
Rad51 HR inh: 4; FLuc inh counter: -2; NF-kB expr up: 1.1; STAT1 act: 100; APP 5'UTR act: -7; FLuc act counter: 1

How did Cc1ccc(O)c(C(=O)c2cnn(C(=O)COc3ccccc3C#N)c2)c1 do in these assays?
Rad51 HR inh: 21

What do the screens show for `O=C(/C=C/c1ccc(Cl)cc1Cl)Nc1cccc(S(=O)(=O)NC2=NCCCCC2)c1`?
Rad51 HR inh: 2; FLuc inh counter: 55*; NF-kB expr up: 1; STAT1 act: 114; APP 5'UTR act: 18; FLuc act counter: 0.4

How did CCC(=O)N1CCN(c2ccc(NC(=O)c3ccc([N+](=O)[O-])o3)cc2Cl)CC1 do in these assays?
FLuc inh counter: -4; NF-kB expr up: 0.24; STAT1 act: 130*; APP 5'UTR act: -92; FLuc act counter: 1

How did O=C(NNC1OC(CO)C(O)C(O)C1O)c1cccnc1 (centres undefined) do in these assays?
Rad51 HR inh: 4; FLuc inh counter: -2; NF-kB expr up: 1.1; STAT1 act: 102; APP 5'UTR act: -6; FLuc act counter: 1

What do the screens show for `N/C(=N\OC(=O)c1ccccc1Cl)c1cccnc1`?
Rad51 HR inh: -1; FLuc inh counter: 83*; NF-kB expr up: 5.7*; STAT1 act: 140*; APP 5'UTR act: 109; FLuc act counter: 0.2

How did CC1C/C(=C/c2ccco2)C(=O)/C(=C/c2ccco2)C1 (centres undefined) do in these assays?
Rad51 HR inh: -228; FLuc inh counter: 0; NF-kB expr up: 1.5; STAT1 act: 98; APP 5'UTR act: -1; FLuc act counter: 1

Results for COC(=O)[C@H](C)NC(=O)NCc1ccccc1 ?
Rad51 HR inh: 7

Results for COc1ccc(OCCOC(=O)c2[nH]c(C)c(C(C)=O)c2C)cc1 ?
Rad51 HR inh: 9; FLuc inh counter: -4; NF-kB expr up: 5.8*; STAT1 act: 89; APP 5'UTR act: -4; FLuc act counter: 1

How did O=C(CSc1ncnc2ccccc12)c1ccco1 do in these assays?
Rad51 HR inh: -4; FLuc inh counter: 81*; NF-kB expr up: 5.6*; STAT1 act: 132*; APP 5'UTR act: 146*; FLuc act counter: 0.2

How did O=C(NN=C1c2ccccc2-c2ccccc21)c1ccccn1 do in these assays?
FLuc inh counter: 12; NF-kB expr up: 1.1; STAT1 act: 102; APP 5'UTR act: 7; FLuc act counter: 0.9

How did C=CCSc1nc2ccccc2n1C(=O)/C=C/c1ccc(OC)c(OC)c1 do in these assays?
Rad51 HR inh: 6; FLuc inh counter: 1; NF-kB expr up: 0.99; STAT1 act: 93; APP 5'UTR act: -8; FLuc act counter: 1

How did CC(C)CC(=O)Nc1ccc(-c2nc3ccccc3c(=O)[nH]2)cc1 do in these assays?
FLuc inh counter: 42; NF-kB expr up: 1.3; STAT1 act: 140*; APP 5'UTR act: 184*; FLuc act counter: 0.6

How did CC(=O)Nc1ccc(S(=O)(=O)NCC2CCC(C(=O)NC(C)c3ccc4c(c3)OCCO4)CC2)cc1 (centres undefined) do in these assays?
Rad51 HR inh: -5; FLuc inh counter: -2; NF-kB expr up: 0.86; STAT1 act: 98; APP 5'UTR act: -2; FLuc act counter: 1

What do the screens show for `CC(OC(=O)CCc1nc2ccccc2c(=O)[nH]1)C(=O)NC1CCCC1` (centres undefined)?
Rad51 HR inh: 0; FLuc inh counter: -1; NF-kB expr up: 1.2; STAT1 act: 86; APP 5'UTR act: 5; FLuc act counter: 1

Results for CC1CCC/C(=N\Nc2ccc(Cl)c(C(=O)O)c2)C1 (centres undefined) ?
Rad51 HR inh: -9; FLuc inh counter: 1; NF-kB expr up: 1.7; STAT1 act: 111; APP 5'UTR act: 217*; FLuc act counter: 1

How did Cc1nn(-c2ccccc2)c(Cl)c1/C=N/NC(=O)c1cccnc1 do in these assays?
Rad51 HR inh: 16; FLuc inh counter: 27; NF-kB expr up: 1.2; STAT1 act: 101; APP 5'UTR act: 7; FLuc act counter: 0.7

How did CC(=O)c1sc(-c2cccc(Cl)c2)nc1C do in these assays?
Rad51 HR inh: -4; FLuc inh counter: 2; NF-kB expr up: 1.4; STAT1 act: 108; APP 5'UTR act: 16; FLuc act counter: 1

Results for CN(C)S(=O)(=O)c1cccc(NC(=O)COC(=O)CCOc2ccccc2)c1 ?
Rad51 HR inh: -1; FLuc inh counter: -1; NF-kB expr up: 1; STAT1 act: 101; APP 5'UTR act: -2; FLuc act counter: 1

Results for CCN(CCn1cccn1)C(=O)CCc1nnc(CCCc2ccccc2)o1 ?
Rad51 HR inh: -284; FLuc inh counter: -7; NF-kB expr up: 4.1*; STAT1 act: 147*; APP 5'UTR act: 67; FLuc act counter: 1.1
